Active and inactive are the calls of the source. The rule behind the calls is not given here.
How the values were obtained:
Escherichia coli = experiment: Antimicrobial activity against Escherichia coli ATCC 35218 by CLSI method; format: functional, organism-based
SF-539 [1] = experiment: Cytotoxicity against human SF539 cells assessed as cell growth at 8 nM by sulforhodamine B assay relative to control; format: functional; conditions: read-out: Activity
A549 [2] = experiment: Cytotoxicity against human A549 cells assessed as cell growth at 8 uM by sulforhodamine B assay relative to control; format: functional; conditions: read-out: Activity
Procedure, shortened: (§1)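 Run at NCI in the DTP 60-cell-line human tumor panel by standard procedure. Compounds were first screened at a single concentration, then tested at five tenfold-spaced concentrations. GI50 is the concentration reducing treated-cell growth to half that of untreated controls; TGI is the concentration completely halting growth.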

786-0 [3] = experiment: Cytotoxicity against human 786-0 cells assessed as cell growth at 80 nM by sulforhodamine B assay relative to control; format: functional; conditions: read-out: Activity; procedure, shortened: as §1
UACC-62 = experiment: Cytotoxicity against human UACC62 cells assessed as cell growth at 8 uM by sulforhodamine B assay relative to control; format: functional; conditions: read-out: Activity
MCF7 = experiment: Cytotoxicity against human MCF7 cells assessed as cell growth at 8 nM by sulforhodamine B assay relative to control; format: functional; conditions: read-out: Activity
Malme-3M [4] = experiment: Cytotoxicity against human MALME-3M cells assessed as cell growth at 80 uM by sulforhodamine B assay relative to control; format: functional; conditions: read-out: Activity
SF-295 [5] = experiment: Cytotoxicity against human SF295 cells assessed as cell growth at 80 uM by sulforhodamine B assay relative to control; format: functional; conditions: read-out: Activity
ACHN [6] = experiment: Cytotoxicity against human ACHN cells assessed as cell growth at 8 uM by sulforhodamine B assay relative to control; format: functional; conditions: read-out: Activity; procedure, shortened: as §1
Malme-3M [7] = experiment: Cytotoxicity against human MALME-3M cells assessed as cell growth at 8 uM by sulforhodamine B assay relative to control; format: functional; conditions: read-out: Activity
ACHN [8] = experiment: Cytotoxicity against human ACHN cells assessed as cell growth at 80 nM by sulforhodamine B assay relative to control; format: functional; conditions: read-out: Activity; procedure, shortened: as §1
SNB-75 = experiment: Cytotoxicity against human SNB75 cells assessed as cell growth at 80 nM by sulforhodamine B assay relative to control; format: functional; conditions: read-out: Activity
SN12C = experiment: Cytotoxicity against human SN12C cells assessed as cell growth at 80 uM by sulforhodamine B assay relative to control; format: functional; conditions: read-out: Activity
MOLT-4 = experiment: Cytotoxicity against human MOLT4 cells assessed as cell growth at 800 nM by sulforhodamine B assay relative to control; format: functional; conditions: read-out: Activity
M14 = experiment: Cytotoxicity against human M14 cells assessed as cell growth at 8 nM by sulforhodamine B assay relative to control; format: functional; conditions: read-out: Activity
DU-145 = experiment: Cytotoxicity against human DU145 cells assessed as cell growth at 80 nM by sulforhodamine B assay relative to control; format: functional; conditions: read-out: Activity
RPMI-8226 [9] = experiment: Cytotoxicity against human RPMI8226 cells assessed as cell growth at 8 nM by sulforhodamine B assay relative to control; format: functional; conditions: read-out: Activity
SNB-19 = experiment: Cytotoxicity against human SNB19 cells assessed as cell growth at 8 uM by sulforhodamine B assay relative to control; format: functional; conditions: read-out: Activity
HL-60(TB) = experiment: Cytotoxicity against human HL-60(TB) cells assessed as cell growth at 80 nM by sulforhodamine B assay relative to control; format: functional; conditions: read-out: Activity
K562 [10] = experiment: Cytotoxicity against human K562 cells assessed as cell growth at 8 nM by sulforhodamine B assay relative to control; format: functional; conditions: read-out: Activity
RPMI-8226 [11] = experiment: Cytotoxicity against human RPMI8226 cells assessed as cell growth at 80 nM by sulforhodamine B assay relative to control; format: functional; conditions: read-out: Activity
MDA-MB-435 [12] = experiment: Cytotoxicity against human MDA-MB-435 cells assessed as cell growth at 8 uM by sulforhodamine B assay relative to control; format: functional; conditions: read-out: Activity
PC-3 = experiment: Cytotoxicity against human PC3 cells assessed as cell growth at 8 uM by sulforhodamine B assay relative to control; format: functional; conditions: read-out: Activity
K562 [13] = experiment: Cytotoxicity against human K562 cells assessed as cell growth at 800 nM by sulforhodamine B assay relative to control; format: functional; conditions: read-out: Activity
NCI-H460 = experiment: Cytotoxicity against human NCI-H460 cells assessed as cell growth at 800 nM by sulforhodamine B assay relative to control; format: functional; conditions: read-out: Activity
K562 [14] = experiment: Cytotoxicity against human K562 cells assessed as cell growth at 80 nM by sulforhodamine B assay relative to control; format: functional; conditions: read-out: Activity
OVCAR-8 = experiment: Cytotoxicity against human OVCAR8 cells by sulforhodamine B assay; format: functional
Procedure, shortened: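 NCI Developmental Therapeutics Program 60-cell-line human tumor panel, standard procedure. Single-concentration prescreen first; active compounds then tested at five concentrations. GI50 is the concentration reducing growth of treated cells to half that of untreated controls.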

SF-539 [15] = experiment: Cytotoxicity against human SF539 cells assessed as cell growth at 800 nM by sulforhodamine B assay relative to control; format: functional; conditions: read-out: Activity
SF-295 [16] = experiment: Cytotoxicity against human SF295 cells assessed as cell growth at 80 nM by sulforhodamine B assay relative to control; format: functional; conditions: read-out: Activity
SF-295 [17] = experiment: Cytotoxicity against human SF295 cells assessed as cell growth at 8 uM by sulforhodamine B assay relative to control; format: functional; conditions: read-out: Activity
Hs-578T [18] = experiment: Cytotoxicity against human Hs578T cells by sulforhodamine B assay; format: functional
Procedure, shortened: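 NCI Developmental Therapeutics Program 60-cell-line human tumor panel screen, run at NCI. A single-concentration pre-screen was followed by a five-concentration dose-response in 10-fold steps. GI50 is the concentration that reduces growth of treated cells to half that of untreated control cells. TGI is the concentration that completely halts growth.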

SK-MEL-28 = experiment: Cytotoxicity against human SK-MEL-28 cells assessed as cell growth at 8 nM by sulforhodamine B assay relative to control; format: functional; conditions: read-out: Activity
786-0 [19] = experiment: Cytotoxicity against human 786-0 cells assessed as cell growth at 8 nM by sulforhodamine B assay relative to control; format: functional; conditions: read-out: Activity; procedure, shortened: as §1
A549 [20] = experiment: Cytotoxicity against human A549 cells assessed as cell growth at 80 nM by sulforhodamine B assay relative to control; format: functional; conditions: read-out: Activity; procedure, shortened: as §1
MDA-MB-435 [21] = experiment: Cytotoxicity against human MDA-MB-435 cells assessed as cell growth at 80 nM by sulforhodamine B assay relative to control; format: functional; conditions: read-out: Activity
786-0 [22] = experiment: Cytotoxicity against human 786-0 cells assessed as cell growth at 80 uM by sulforhodamine B assay relative to control; format: functional; conditions: read-out: Activity; procedure, shortened: as §1
SF-295 [23] = experiment: Cytotoxicity against human SF295 cells assessed as cell growth at 8 nM by sulforhodamine B assay relative to control; format: functional; conditions: read-out: Activity
SF-539 [24] = experiment: Cytotoxicity against human SF539 cells assessed as cell growth at 80 nM by sulforhodamine B assay relative to control; format: functional; conditions: read-out: Activity
Mus musculus = experiment: Acute toxicity in athymic nude mouse assessed as mortality at 25 mg/kg, […]; format: organism-based; set-up: dose 25 mg/kg, route intraperitoneal; conditions: in vivo, ip, 576 h
SF-268 = experiment: Cytotoxicity against human SF268 cells assessed as cell growth at 800 nM by sulforhodamine B assay relative to control; format: functional; conditions: read-out: Activity
Hs-578T [25] = experiment: Cytotoxicity against human Hs578T cells assessed as cell growth at 80 uM by sulforhodamine B assay relative to control; format: functional; conditions: read-out: Activity
HCC 2998 = experiment: Cytotoxicity against human HCC2998 cells assessed as cell growth at 80 nM by sulforhodamine B assay relative to control; format: functional; conditions: read-out: Activity

C/C=C1\NC(=O)[C@H](Cc2ccccc2)NC(=O)[C@@H](C(C)C)NC(=O)[C@@H]([C@@H](C)CC)NC(=O)[C@H](NC(=O)[C@H](NC(=O)[C@H](CCCNCc2ccc(N3CCOCC3)cc2)NC(=O)[C@H]2CCCN2C(=O)[C@H](NC(=O)[C@@H](NC(=O)[C@@H](NC(=O)[C@H](NC(=O)CCCC(C)C)C(C)C)[C@@H](C)O)C(C)C)C(C)C)[C@@H](C)CC)[C@@H](C)OC(=O)[C@H](C(C)C)NC1=O
Activity (Escherichia coli): inactive | growth at 0.008 µM (SF-539 [1]): 101% | growth at 8 µM (A549 [2]): -65% | growth at 0.08 µM (786-0 [3]): 93% | growth at 8 µM (UACC-62): -100% | growth at 0.008 µM (MCF7): 102% | growth at 80 µM (Malme-3M [4]): -23% | growth at 80 µM (SF-295 [5]): -33% | growth at 8 µM (ACHN [6]): -84% | growth at 8 µM (Malme-3M [7]): -71% | growth at 0.08 µM (ACHN [8]): 102% | growth at 0.08 µM (SNB-75): 113% | growth at 80 µM (SN12C): -17% | growth at 0.8 µM (MOLT-4): 95% | growth at 0.008 µM (M14): 99% | growth at 0.08 µM (DU-145): 89% | growth at 0.008 µM (RPMI-8226 [9]): 111% | growth at 8 µM (SNB-19): -70% | growth at 0.08 µM (HL-60(TB)): 96% | growth at 0.008 µM (K562 [10]): 103% | growth at 0.08 µM (RPMI-8226 [11]): 113% | growth at 8 µM (MDA-MB-435 [12]): -88% | growth at 8 µM (PC-3): -91% | growth at 0.8 µM (K562 [13]): 102% | growth at 0.8 µM (NCI-H460): 104% | growth at 0.08 µM (K562 [14]): 100% | GI50 (OVCAR-8): 1700 nM | LC50 (OVCAR-8): > 75900 nM | growth at 0.8 µM (SF-539 [15]): 93% | growth at 0.08 µM (SF-295 [16]): 99% | growth at 8 µM (SF-295 [17]): -40% | LC50 (Hs-578T [18]): > 75900 nM | GI50 (Hs-578T [18]; read-out: GI50): 453 nM | TGI (Hs-578T [18]; read-out: TGI): 444 nM | GI50 (Hs-578T [18]; read-out: pGI50 (converted)): 457 nM | TGI (Hs-578T [18]; read-out: pTGI (converted)): 2040 nM | growth at 0.008 µM (SK-MEL-28): 87% | growth at 0.008 µM (786-0 [19]): 103% | growth at 0.08 µM (A549 [20]): 102% | growth at 0.08 µM (MDA-MB-435 [21]): 99% | growth at 80 µM (786-0 [22]): -66% | growth at 0.008 µM (SF-295 [23]): 107% | growth at 0.08 µM (SF-539 [24]): 101% | Activity (Mus musculus): Toxic | growth at 0.8 µM (SF-268): 90% | growth at 80 µM (Hs-578T [25]): -40% | growth at 0.08 µM (HCC 2998): 98%

— ChEMBL document CHEMBL1921722, “In vitro and in vivo evaluation of select kahalalide F analogs with antitumor and antifungal activities” (Bioorg Med Chem, 2011)
